Measured values published in ChEMBL document CHEMBL3739308, “Resveratrol-Related Polymethoxystilbene Glycosides: Synthesis, Antiproliferative Activity, and Glycosidase Inhibition” (J Nat Prod, 2015).

What was measured:
[1] = Antiproliferative activity against human Caco2 cells after 72 hrs by MTT-based Mosmann assay relative to control; type: functional; conditions: Caco-2, 72 h
How it was run: (§1)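 Cells seeded at (2.5−3.0) × 10^3 per well, treated after 24 h with compound at final 0.01−100 μM; 0.5−1% DMSO controls. Exposure 3 days (72 h) at 37 °C, 5% CO2; MTT read at 570 nm, 6−8 wells per value. GI50 by NCI formula 100(T − T0)/(C − T0) = 50 versus time-zero and DMSO-control OD; mean ± SD of four experiments.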

SH-SY5Y = assay: Antiproliferative activity against human SH-SY5Y cells after 72 hrs by MTT-based Mosmann assay relative to control; type: functional; how it was run: as §1
[2] = Drug level in phosphate buffer treated with (2R,3S,4S,5S)-2-[2-(4-Methoxystyryl)-4,6-dimethoxyphenoxy]-tetrahydro-6-hydroxymethyl-2H-pyran-3,4,5-triol at 5 x 10^-5 M at pH 7.2 at 37 degC after 72 hrs by HPLC analysis in presence of Aspergillus oryzae beta-galactosidase; type: ADME; conditions: pH 7.2, 72 h
How it was run: (§2)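 Glycoside diluted from DMSO into 0.050 M Na2HPO4/KH2PO4 pH 7.2 to final 5.0 × 10−5 M (≤1.0% DMSO). Almond β-glucosidase (1.2 U/mL) or A. oryzae β-galactosidase (0.7 U/mL) added; 37 °C, shaking at 400 rpm, sampled up to 96 h. Enzyme-free controls run. Reversed-phase HPLC at 305 nm; released aglycone quantified against 10−5−10−6 M calibration curves. Triplicate.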

[3] = Inhibition of Saccharomyces cerevisiae alpha-glucosidase using pNP-alpha-Glc as substrate assessed as release of p-nitrophenol incubated for 2 hrs by spectrophotometric analysis
How it was run: (§3)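 Substrate at final 6.5 × 10−5 M in DMSO/0.050 M phosphate buffer pH 7.2, 25 °C, with five inhibitor levels (≤1.0% DMSO). Enzyme: 2.0 U/mL yeast α-glucosidase, 2 h; 2.9 U/mL almond β-glucosidase, 30 min. Nitrophenol release read at 400 nm; % inhibition from residual activity versus no-compound activity; IC50 = 50% inhibition. Triplicate; mean ± SD of three experiments.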

[4] = (§4) Half life in phosphate buffer assessed as almond beta-glucosidase-mediated compound hydrolysis at 5 x 10^-5 M at pH 7.2 at 37 degC measured within 96 hrs by HPLC analysis; type: ADME; conditions: prunus dulcis, buffer, pH 7.2, 96 h, 50 µM; how it was run: as §2
[5] = Stability of the compound in phosphate buffer assessed as Aspergillus oryzae beta-galactosidase-mediated compound hydrolysis at 5 x 10^-5 M at pH 7.2 at 37 degC measured within 96 hrs by HPLC analysis; type: ADME; conditions: pH 7.2, 96 h, 50 µM; how it was run: as §2
[6] = target: β-galactosidase (Aspergillus Oryzae) (Aspergillus oryzae, UniProt Q2UCU3); assay: Inhibition of Aspergillus oryzae beta-galactosidase using oNP-beta-Gal as substrate assessed as release of o-nitrophenol incubated for 30 mins by spectrophotometric analysis
How it was run: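 Inhibition assay (modified Tsujii method) at 25 °C. Substrate at 6.5 × 10−5 M final in DMSO/phosphate buffer (Na2HPO4/KH2PO4 0.050 M, pH 7.2). Enzyme at 4.0 U/mL. Compound stocks 2.6−4.7 × 10−4 M, five concentrations; DMSO ≤1.0% final. Absorbance read at 400 nm. Percent inhibition taken from residual activity versus no-compound control. IC50 is the mean of three experiments.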

[7] = Inhibition of almond beta-glucosidase using pNP-beta-Glc as substrate assessed as release of p-nitrophenol incubated for 30 mins by spectrophotometric analysis; parameters: species or system Prunus dulcis; how it was run: as §3
beta-glucosidase = assay: as §4; type: ADME; conditions: prunus dulcis, almond beta-glucosidase in phosphate buffer, pH 7.2; how it was run: as §2
beta-galactosidase = assay: Half life in phosphate buffer assessed as Aspergillus oryzae beta-galactosidase-mediated compound hydrolysis at 5 x 10^-5 M at pH 7.2 at 37 degC measured within 96 hrs by HPLC analysis
[8] = Antiproliferative activity against human Caco2 cells; type: functional, cell-based; conditions: Caco-2; how it was run: as §1

Sequence of β-galactosidase (Aspergillus Oryzae) (Q2UCU3 whole entry, looked up): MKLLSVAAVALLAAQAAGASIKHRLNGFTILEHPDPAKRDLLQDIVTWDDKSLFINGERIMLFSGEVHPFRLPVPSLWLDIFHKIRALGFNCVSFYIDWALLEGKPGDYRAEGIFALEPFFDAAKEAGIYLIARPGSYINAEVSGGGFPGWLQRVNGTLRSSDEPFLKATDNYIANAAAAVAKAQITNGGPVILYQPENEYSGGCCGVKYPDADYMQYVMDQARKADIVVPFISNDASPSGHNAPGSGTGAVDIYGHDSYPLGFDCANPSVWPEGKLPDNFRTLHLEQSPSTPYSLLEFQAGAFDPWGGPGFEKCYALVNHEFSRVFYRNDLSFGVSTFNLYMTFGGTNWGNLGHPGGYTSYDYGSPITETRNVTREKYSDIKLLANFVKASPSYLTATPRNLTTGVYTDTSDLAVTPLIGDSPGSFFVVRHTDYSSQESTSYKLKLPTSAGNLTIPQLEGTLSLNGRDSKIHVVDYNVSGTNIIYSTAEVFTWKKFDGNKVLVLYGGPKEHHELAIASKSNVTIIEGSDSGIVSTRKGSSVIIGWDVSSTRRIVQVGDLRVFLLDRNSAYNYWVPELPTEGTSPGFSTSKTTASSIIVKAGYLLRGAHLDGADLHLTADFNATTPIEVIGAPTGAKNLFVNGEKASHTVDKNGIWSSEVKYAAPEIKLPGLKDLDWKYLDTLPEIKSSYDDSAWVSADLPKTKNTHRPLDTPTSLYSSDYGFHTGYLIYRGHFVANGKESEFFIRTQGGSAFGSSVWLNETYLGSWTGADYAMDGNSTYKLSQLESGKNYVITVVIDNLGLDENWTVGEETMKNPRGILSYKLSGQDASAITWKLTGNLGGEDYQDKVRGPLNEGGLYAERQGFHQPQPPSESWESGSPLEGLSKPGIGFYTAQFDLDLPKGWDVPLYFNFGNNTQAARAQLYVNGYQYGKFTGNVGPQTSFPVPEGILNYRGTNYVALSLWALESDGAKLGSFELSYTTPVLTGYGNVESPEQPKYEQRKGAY

SMILES | GI50 [1] [µM] | GI50 (SH-SY5Y) [µM] | Drug metabolism [2] | IC50 [3] [µM] | Stability [4] | Stability [5] | IC50 [6] [µM] | IC50 ([7]; read-out: IC50) [µM] | half-life at 50 µM (beta-glucosidase) [h] | IC50 [7] | half-life at 50 µM (beta-galactosidase) [h] | IC50 [8] [µM]
COc1cc(/C=C/c2cc(OC)cc(OC)c2O)cc(OC)c1 | > 10 | > 10 |  |  |  |  |  |  |  |  |  | 
COc1cc(/C=C/c2ccc(OC)c(OC)c2)c(O)c(OC)c1 | 3 | 14.3 |  |  |  |  |  |  |  |  |  | 
COc1ccc(/C=C/c2cc(OC)cc(OC)c2O)cc1 | 5.8 | 4.5 | metabolite_detected |  |  |  |  |  |  |  |  | 
COc1ccc(/C=C/c2cc(OC)cc(OC)c2O[C@H]2O[C@H](CO)[C@H](O)[C@H](O)[C@H]2O)cc1 | > 10 | 48.4 |  | 201 | Stable | Stable | 298 | 350 |  |  |  | 
COc1cc(/C=C/c2cc(OC)cc(OC)c2O[C@H]2O[C@H](CO)[C@@H](O)[C@H](O)[C@H]2O)cc(OC)c1 | 44.2 | > 10 |  | 133 |  | Stable | 297 | 272 | 70 |  |  | 
COc1cc(/C=C/c2ccc(OC)c(OC)c2)c(O[C@H]2O[C@H](CO)[C@@H](O)[C@H](O)[C@H]2O)c(OC)c1 | > 10 | > 10 |  | 78 |  | Stable | 258 | 192 | 20 |  |  | 
COc1cc(/C=C/c2cc(OC)cc(OC)c2O[C@H]2O[C@H](CO)[C@H](O)[C@H](O)[C@H]2O)cc(OC)c1 | 16 | 22.5 |  | 332 | Stable | Stable | 296 |  |  | Not Active |  | 
COc1ccc(/C=C/c2cc(OC)cc(OC)c2O[C@H]2O[C@H](CO)[C@@H](O)[C@H](O)[C@H]2O)cc1 | > 10 | 21.9 |  | 91 |  |  |  | 208 | 11 |  | 77 | 
COc1cc(/C=C/c2ccc(OC)c(OC)c2)c(O[C@H]2O[C@H](CO)[C@H](O)[C@H](O)[C@H]2O)c(OC)c1 | > 10 | > 10 |  | 70 | Stable | Stable | 299 | 170 |  |  |  | 
COc1cc(/C=C/C(=O)CC(=O)/C=C/c2ccc(O)c(OC)c2)ccc1O [CURCUMIN] |  |  |  |  |  |  |  |  |  |  |  | 10.3
CC/C(=C(/CC)c1ccc(O)cc1)c1ccc(O)cc1 [DIETHYLSTILBESTROL] |  |  |  |  |  |  |  |  |  |  |  | 75
O=c1[nH]cc(F)c(=O)[nH]1 [FLUOROURACIL] | 2.2 | 1.5 |  |  |  |  |  |  |  |  |  | 
